Source: PubChem BioAssay
T cruzi growth-1: T. cruzi proliferation inhibition. T. cruzi beta-gal in NIH3T3, GalScreen luminescence, 90 h. inhibition, % at 8.34 µM. 77,000 tested, 5.9% active;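 active = mean inhibition above about 93%, with at least 55% of replicates each passing it, limit read from the data, passing the limit was not always enough; inconclusive = only one of those two conditions holds; inactive = neither condition holds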
IDH1 R132H inh: IDH1 R132H (human) inhibition; O75874; IDH1 R132H reductase, diaphorase/resazurin fluorescence, 60 min; inhibition, % at 10 µM; 70,000 tested, 0.18% active; AID 624101; in the data active = inhibition above about 34%; inconclusive = no clear call, values can overlap the other calls; inactive = below about 11%
Target sequence (O75874 whole entry R132H): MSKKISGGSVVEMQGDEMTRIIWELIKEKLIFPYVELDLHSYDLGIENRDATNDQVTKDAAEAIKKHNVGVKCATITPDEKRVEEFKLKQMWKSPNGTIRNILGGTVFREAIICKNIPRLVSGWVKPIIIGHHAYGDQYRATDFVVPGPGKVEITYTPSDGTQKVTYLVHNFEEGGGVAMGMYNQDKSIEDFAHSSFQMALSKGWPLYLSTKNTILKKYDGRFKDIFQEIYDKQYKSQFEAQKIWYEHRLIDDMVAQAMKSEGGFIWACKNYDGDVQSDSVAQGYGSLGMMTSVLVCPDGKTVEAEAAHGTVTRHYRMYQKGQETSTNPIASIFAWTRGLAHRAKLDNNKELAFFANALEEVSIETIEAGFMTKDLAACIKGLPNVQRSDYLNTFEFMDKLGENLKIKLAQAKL
KDM4C inh: inhibitors of human demethylase GASC-1 KDM4C. AID 720574. Q9H3R0. 96,000 tested, 0.15% active. inhibition, % at 12.5 µM. GST-KDM4C 2-372, H3K9me3 peptide, LANCE TR-FRET;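 active = mean replicate inhibition above about 25%, with at least 55% of replicates also reaching it, limit read from the data, passing the limit was not always enough; inconclusive = only one of those two conditions met; inactive = neither condition met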
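System – N-terminal GST-fused human GASC-1 (KDM4C) fragment, residues 2-372 · Input – enzyme final amount 10 nM · Technique – LANCE TR-FRET, Eu antibody, ULight-streptavidin, EDTA, ex 340 nm, em 618/671 nm · Medium – HEPES buffer, pH 7.5, plus ascorbate · Incubation – enzyme reaction 30 min, then detection 60 min, both room temperature · Reagent – H3K9me3 peptide with Fe(II)/2OG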
T cruzi growth-2: blocks T. cruzi growth in NIH3T3 host cells | shares compounds with T cruzi growth-1 | T. cruzi beta-gal in NIH3T3, GalScreen luminescence, 90 h | inhibition, % at 8.35 µM | 5,600 tested, 72% active;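 active = mean replicate inhibition above about 95% and at least 55% of replicates individually reaching it, limit read from the data; inconclusive = only one of the two criteria is met; inactive = neither criterion is met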
T cruzi growth-3: inhibitors of T. cruzi proliferation; T. cruzi beta-gal in NIH3T3, GalScreen luminescence, 90 h; AID 651740; 5,600 tested, 21% active; shares compounds with T cruzi growth-1; inhibition, % at 2.09 µM;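 active = mean inhibition above about 95%, with at least 55% of replicates also reaching it, limit read from the data; inconclusive = meets just one of the two conditions; inactive = meets neither condition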
3T3 cytotox: kills mouse NIH/3T3 fibroblasts; shares compounds with T cruzi growth-1; NIH/3T3 viability, CellTiter-Glo ATP luminescence, 90 h; cytotoxicity (signal decrease), % at 8.35 µM; 5,600 tested, 14% active; AID 651742;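 active = mean signal decrease across replicates above about 35% based on untreated-well scatter, with enough replicates individually passing, limit read from the data; inconclusive = no rule stated though some were filed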
3T3 cytotox 2: cytotoxicity in mouse NIH/3T3 fibroblasts; shares compounds with T cruzi growth-1; NIH/3T3 viability, CellTiter-Glo ATP luminescence, 90 h; inhibition, % at 24.9 µM; 5,600 tested, 56% active;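 active = mean loss of cell viability signal at or above a set limit, and enough replicates individually reaching it; inconclusive = meets only the mean limit or only the replicate share; inactive = meets neither condition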
A number is an active result; - = inactive; ? = inconclusive; . = no result shown. Only a selection was taken, and hits are over-represented in it overall.

SMILES	T cruzi growth-1	IDH1 R132H inh	KDM4C inh	T cruzi growth-2	T cruzi growth-3	3T3 cytotox	3T3 cytotox 2
C[C@@H]1CN([C@@H](C)CO)C(=O)c2cc(C#Cc3ccccn3)cnc2O[C@H]1CN(C)Cc1cccnc1	-	-	-	.	.	.	.
O=C(NCc1ccc(F)cc1)[C@@H]1[C@@H](CO)[C@@H]2Cn3c(cccc3=O)[C@@H]2N1CCC(F)(F)F	143	.	-	-	-	-	-
COc1ccccc1C#Cc1ccc([C@H]2[C@H]3CN(C(=O)C4CCCC4)CCCCN3[C@H]2CO)cc1	114	.	.	-	-	-	54
CO[C@@H]1CN(C)C(=O)c2ccc(NC(=O)CC(F)(F)F)cc2OC[C@@H](C)N(C(=O)c2ccccc2F)C[C@@H]1C	.	.	-	.	.	.	.
C[C@@H]1CN([C@@H](C)CO)S(=O)(=O)c2ccc(C#Cc3ccccc3F)cc2O[C@@H]1CN(C)C(=O)Cc1ccccc1	120	-	-	102	99	-	78
COC(=O)c1ccccc1NC(=O)C1CCCN(S(=O)(=O)c2ccc(Br)cc2)C1 (stereo unspecified)	.	-	.	.	.	.	.
C[C@@H]1CCCCO[C@@H](CN(C)Cc2ccccc2)[C@H](C)CN([C@@H](C)CO)C(=O)c2cc(NS(=O)(=O)c3ccc(Cl)cc3)ccc2O1	110	.	-	102	-	-	100
C/C(=C\C=C\[C@@H](C)[C@H]1CC[C@@]2(C)[C@@H]3CCC4C(C)(C)[C@@H](O[C@@H]5O[C@H](CO)[C@@H](O[C@@H]6O[C@@H](C)[C@H](O)[C@@H](O)[C@H]6O)[C@H](O)[C@H]5O[C@@H]5O[C@H](CO[C@@H]6O[C@H](CO)[C@@H](O)[C@H](O)[C@H]6O)[C@@H](O)[C@H](O)[C@H]5O[C@@H]5O[C@@H](C)[C@H](O)[C@@H](O)[C@H]5O)CC[C@@]45C[C@@]35CC[C@]12C)C(=O)N[C@@H]1C(=O)O[C@H](C)[C@@H]1C (stereo partly specified)	.	-	.	.	.	.	.
C[C@@H]1CCCCO[C@H](CN(C)C(=O)Nc2cccc3ccccc23)[C@H](C)CN([C@@H](C)CO)C(=O)c2cc(NS(=O)(=O)c3ccc(Cl)cc3)ccc2O1	99	.	-	104	102	-	-
CC(=O)OC[C@@]12C(=O)C[C@@H](C)[C@]3(C[C@@H](c4ccoc4)OC3=O)[C@H]1CC[C@H](O)[C@]21CO1	.	-	.	.	.	.	.
CCCCn1c2ccccc2c2nnc(SCCN3CCOCC3)nc21	.	-	.	.	.	.	.
COc1ccc2c3c(n(C)c2c1)[C@H](CO)N(S(=O)(=O)c1ccc(C)cc1)CC31CN(S(=O)(=O)c2ccc(C)cc2)C1	.	.	-	.	.	.	.
OC[C@H]1[C@H](c2ccc(C#Cc3ccccc3)cc2)[C@@H]2CN(Cc3cncnc3)CCCCN12	104	.	-	107	-	44	105
O=C(NCC[C@H]1CC[C@H](NS(=O)(=O)c2cccc(F)c2)[C@H](CO)O1)C1CCCC1	.	-	-	.	.	.	.
OC[C@H]1[C@@H](c2ccc(/C=C/c3ccccc3)cc2)[C@@H]2CN(Cc3cncnc3)CCCCN12	102.3	.	.	106.5	-	-	104.6
C[C@@H]1CN([C@@H](C)CO)C(=O)c2cc(NC(=O)Nc3ccc(F)cc3)ccc2O[C@@H](C)CCCCO[C@@H]1CN(C)CC1CCCCC1	117	-	-	99	-	?	103
CN(C)C(=O)c1cccc(-c2ccc3c(c2)[C@@H]2[C@@H](CCN2C(=O)C2CCOCC2)[C@H](CO)N3)c1	?	.	-	98.7	-	-	-
Cc1cccc(S(=O)(=O)N2C[C@@H]3[C@H](c4ccccc42)[C@@H](CO)N3CC2CCOCC2)c1	-	.	-	.	.	.	.
COC(=O)c1cccc(NC(=O)CSc2nc3cc4ccccc4cc3[nH]2)c1	.	-	.	.	.	.	.
C[C@H]1CN([C@@H](C)CO)C(=O)c2cccc(NC(=O)Nc3ccccc3)c2O[C@@H]1CN(C)Cc1ccc(C(F)(F)F)cc1	-	-	-	.	.	.	.
CCc1cc(Br)cc(C)c1NC(=O)CSc1nnc(-c2ccncc2)n1-c1ccccc1	.	-	.	.	.	.	.
COC(=O)C[C@@H]1CC[C@@H]2[C@H](COc3ccc(NS(=O)(=O)c4ccc(C)cc4)cc3C(=O)N2C)O1	107.5	.	-	100.5	-	-	-
COc1cc([N+](=O)[O-])ccc1NC(=S)NCCn1cc(Br)cn1	.	-	.	.	.	.	.
N#Cc1ccc(/C=N/NC(=O)c2ccccn2)cc1	.	-	.	.	.	.	.
C[C@H](CO)N1C[C@H](C)[C@H](CN(C)C(=O)Nc2cccc3ccccc23)Oc2ncc(-c3ccc(F)cc3)cc2C1=O	-	-	-	.	.	.	.
SMILES	T cruzi growth-1	IDH1 R132H inh	KDM4C inh	T cruzi growth-2	T cruzi growth-3	3T3 cytotox	3T3 cytotox 2
CC(C)=CCC[C@H](C)C/C=N/NC(=O)CCCCC(=O)NO	.	-	.	.	.	.	.
COc1ccc(NC(=O)N2CCCCN3[C@@H](CO)[C@H](c4ccc(C#Cc5ccccn5)cc4)[C@@H]3C2)cc1	103	.	-	110	109	-	-
O=C(NCc1ccccc1)[C@H]1[C@H](CO)[C@H]2Cn3c(ccc(/C=C/c4ccccc4)c3=O)[C@@H]1N2CC1CC1	.	.	-	.	.	.	.
CCc1cc(OCCSc2nc(C)cc(=O)[nH]2)ccc1Cl	.	-	.	.	.	.	.
CSc1ccccc1NC(=O)CN(C)S(=O)(=O)c1ccc(C)cc1	.	-	.	.	.	.	.
O=C(COc1ccccc1[N+](=O)[O-])Nc1cc(-c2nc3ccccc3o2)ccc1Cl	.	-	.	.	.	.	.
C[C@@H]1CCCCO[C@@H](CN(C)C(=O)Nc2ccc3c(c2)OCO3)[C@@H](C)CN([C@@H](C)CO)C(=O)c2cc(NC(=O)CCCN(C)C)ccc2O1	.	-	-	.	.	.	.
CCS(=O)(=O)N1CCCCN2[C@H](CO)[C@@H](c3ccc(-c4cccc(C#N)c4)cc3)[C@H]2C1	-	.	-	.	.	.	.
C[C@H](CO)N1C[C@H](C)[C@H](CN(C)S(=O)(=O)c2cccs2)Oc2ncc(-c3cccc(F)c3)cc2C1=O	-	-	-	.	.	.	.
Cc1ccc(NC(=O)CSc2n[nH]c(CC(C)C)n2)cc1	.	-	.	.	.	.	.
CNC[C@H]1Oc2ncc(C3=CCCC3)cc2C(=O)N([C@@H](C)CO)C[C@H]1C	-	-	-	.	.	.	.
C[C@H](CO)N1C[C@H](C)[C@@H](CN(C)C(=O)Nc2ccccc2)OCCCC[C@H](C)Oc2ccc(NS(=O)(=O)c3ccccc3)cc2C1=O	.	.	-	.	.	.	.
COc1ccc(NC(=O)Nc2ccc3c(c2)C(=O)N([C@@H](C)CO)C[C@H](C)[C@H](CN(C)C(=O)Nc2ccc(OC)cc2)OCCCC[C@@H](C)O3)cc1	.	-	-	.	.	.	.
C[C@H]1CN([C@@H](C)CO)C(=O)c2cc(/C=C/c3ccccc3)cnc2O[C@@H]1CN(C)S(=O)(=O)c1ccccc1F	126	-	-	104	-	-	37
O=C(NCC[C@@H]1CC[C@H](NS(=O)(=O)c2cccc(F)c2)[C@H](CO)O1)C1CC1	-	-	-	.	.	.	.
Cc1cc(C(F)(F)F)nc(SCC(=O)N2c3ccccc3Sc3ccccc32)n1	.	-	.	.	.	.	.
O=C1c2ccc(O)cc2C(=O)c2ccc(O)cc21	.	-	.	.	.	.	.
COC(=O)CCCCCCC(=O)N/N=C/c1cc(OC)ccc1O	.	-	.	.	.	.	.
